m5-HT2A agonist – mouse HTR2A agonism via beta-arrestin recruitment | P35363 | CHO-K1 mHTR2A beta-arrestin complementation, luminescence; percent of 30 µM serotonin response | activation, % at 7.6 µM | 0.66% of 360,000 active;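 active = activation above a run cutoff, the mean activation of all tested compounds plus 3 SD, cut at about 14% in these data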
APJ agonist – APJ receptor agonism; CHO-K1 APJ PathHunter beta-arrestin, luminescence; 0% DMSO wells, 100% apelin; P35414; 0.11% of 330,000 active; activation, % at 20 µM;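 active = activation more than six SD over the plate average, tested at 20 µM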
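Assay system – PathHunter CHO-K1 APJ (AGTRL-1) beta-arrestin reporter cells · Compound – one dose, 20 µM compound, 1% DMSO · Timing – compound 90 min 25 °C, reagent 1 h · Measured by – luminescence from split beta-galactosidase complementation, Galacton Star/Emerald II substrate · Measure – beta-arrestin recruitment to APJ as agonist activity, luminescent signal · Benchmarks – DMSO vs Apelin-13 10 nM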
CCR6 antag – CCR6 (human) receptor antagonism; AID 493098; 0.49% of 340,000 active; P51684; inhibition, % at 20 µM; CHO-K1 CCR6 PathHunter beta-arrestin, luminescence, CCL20-stimulated;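 active = compounds whose inhibition of the agonist-driven luminescence signal at 20 µM reaches about 50%, limit read from the data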;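 also: cells stimulated with CCL20 at 14 nM final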
CXCR6 block – CXCR6 (human) receptor inhibition; inhibition, % at 20 µM; CHO-K1 PathHunter CXCR6 beta-arrestin, luminescence; 0.36% of 360,000 active; O00574; in the data active = inhibition above about 34%, passing the limit was not always enough;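 also: antagonist mode with CXCL16 agonist at 10 nM final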
Target sequence (O00574 whole entry, looked up): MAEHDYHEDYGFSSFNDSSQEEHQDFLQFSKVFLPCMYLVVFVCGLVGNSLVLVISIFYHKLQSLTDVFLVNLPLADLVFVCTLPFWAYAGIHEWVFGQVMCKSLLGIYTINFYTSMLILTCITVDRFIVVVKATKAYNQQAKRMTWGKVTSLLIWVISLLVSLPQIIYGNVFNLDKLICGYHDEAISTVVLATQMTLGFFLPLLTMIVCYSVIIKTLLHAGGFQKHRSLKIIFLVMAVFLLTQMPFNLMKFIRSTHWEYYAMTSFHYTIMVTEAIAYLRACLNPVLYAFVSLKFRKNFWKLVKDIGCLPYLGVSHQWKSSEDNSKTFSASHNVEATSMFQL
NTR1 agonist – agonists of human neurotensin receptor NTR1; AID 493036; 0.17% of 330,000 active; activation, % at 20 µM; NTR1-U2OS beta-arrestin-GFP spot imaging, agonist mode;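 active = activation at or above 40% of the spot to cytoplasm intensity ratio, with at least 20 cells analyzed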
APJ antag – APJ receptor antagonism; P35414; CHO-K1 APJ beta-arrestin complementation, luminescence; inhibition, % at 20 µM; 0.32% of 330,000 active; AID 2521;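 active = inhibition above about 40% at 20 µM, limit read from the data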;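 also: cells challenged with 10 nM apelin-13 agonist together with compound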
APJ antag conf – confirmation of human APJ apelin receptor antagonists; shares compounds with APJ antag; APJ beta-arrestin recruitment, luminescence, antagonist mode; inhibition, % at 20 µM; 66% of 950 active; AID 2766; in the data active = inhibition above about 50%
NTR1 ag conf – confirmation of agonists of human NTR1; shares compounds with NTR1 agonist; NTR1-U2OS beta-arrestin-GFP translocation imaging; activation, % at 20 µM; 38% of 480 active;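 active = mean activation at 20 µM of at least 40%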
CXCR6 confirm – confirmation of human CXCR6 receptor antagonists; inhibition, % at 20 µM; CHO-K1 CXCR6 PathHunter beta-arrestin, luminescence; 65% of 700 active; shares compounds with CXCR6 block;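 active = mean inhibition over four retests above 40%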;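 also: receptor stimulated with 10 nM CXCL16 agonist; beta-galactosidase fragment complementation upon beta-arrestin recruitment to receptor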
Of the large screens only hits and unclear results are named; the others gave an inactive call (follow-up assays come after a bar, where shown). In the library only some 1.5% were active in any assay of this set; here they are far more common.

O=C(NC(=S)Nc1nc2c(s1)CSc1ccccc1-2)c1ccccc1	NTR1 agonist 62 | NTR1 ag conf inactive
CCn1c(=O)c([N+](=O)[O-])c(Cl)c2ccccc21	CCR6 antag 100.0, CXCR6 block 102.0, APJ antag 93.9 | APJ antag conf 101.6 | CXCR6 confirm 95.8
N#Cc1c(C(F)(F)F)cc(-c2cccs2)nc1SCc1ccc(Cl)nc1	none
COC(=O)c1ccc2nc(C3CCCCC3)c(Cc3ccccc3)n2c1	none (no result: APJ agonist, CCR6 antag, NTR1 agonist, APJ antag)
O=C(c1cccc(C(F)(F)F)c1)N1CCN(S(=O)(=O)c2ccc(Cl)s2)CC1	none
O=c1/c(=C\c2cccc(O)c2)sc2nc(-c3ccccc3)c(-c3ccccc3)n12	NTR1 agonist 46 (no result: m5-HT2A agonist) | NTR1 ag conf 41
Cc1cccc(CSc2cccc3cccnc23)c1	CCR6 antag 72.1, CXCR6 block 65.7, APJ antag 56.3 | APJ antag conf 84.0 | CXCR6 confirm 74.3
O=c1c2ccccc2sn1-c1ccccc1	CCR6 antag 76, CXCR6 block 86 | CXCR6 confirm inactive
O=C(NCCN1CCCC1)c1ccc2c(c1)N(Cc1ccccc1)C(=O)c1ccccc1S2(=O)=O	none
O=C1c2cccc3c([N+](=O)[O-])ccc(c23)C(=O)N1c1ccc(Cl)cn1	CCR6 antag 76.2, CXCR6 block 53.6, APJ antag 48.8 | APJ antag conf 82.9 | CXCR6 confirm 41.7
COc1ccc(-c2c3c(nc4sc5c(=O)[nH]c(C)nc5c24)CCC3)cc1	none
COc1ccccc1-n1c(SCC(=O)NC(C)(C)C)nc(O)cc1=O	none
Cc1ccc(CS(=O)(=O)c2ncc(Cl)c(C(=O)Nc3ccc(OC(F)F)cc3)n2)cc1	CCR6 antag 71.1, CXCR6 block 75.7, APJ antag 42.1 | APJ antag conf 51.8 | CXCR6 confirm 67.3
N#CC(C#N)c1ccnc2ccccc12	none (no result: APJ agonist, CCR6 antag, NTR1 agonist, APJ antag)
Clc1ccc(C2=Nn3c(nnc3-c3cc(-c4ccccc4)n[nH]3)SC2)cc1	NTR1 agonist 46.6 | NTR1 ag conf 48.1
Cc1ccc(CN2C(=O)C(Cc3ccccc3)Nc3ncnc(N4CCN(c5ccccc5)CC4)c32)cc1 (centres undefined)	CCR6 antag 80.3, CXCR6 block 74.2, APJ antag 73.5 | APJ antag conf 111.3 | CXCR6 confirm 72.0
C/C(=N\NC(=O)c1ccc(F)cc1)c1ccccn1	CCR6 antag 80.2, CXCR6 block 71.6, APJ antag 60.2 | APJ antag conf 87.2 | CXCR6 confirm 85.7
CCc1ccc(-c2cn(-c3nc(C)cc(C)n3)c(=N)o2)cc1	NTR1 agonist 46 | NTR1 ag conf inactive
Cc1ccc(N2CC(C(=O)Nc3nc4ccc(S(C)(=O)=O)cc4s3)CC2=O)cc1C (centres undefined)	none
Cn1c(=O)n(C)c2cc([N+](=O)[O-])c(N3CCN(C(=O)c4cccc(Cl)c4)CC3)cc21	CCR6 antag 64.6, CXCR6 block 51.8, APJ antag 52.6 | APJ antag conf 83.6 | CXCR6 confirm 46.1
Cc1cccc(OC(C)C(=O)N2CCCN(C)CC2)c1C (centres undefined)	none
CC1(c2ccccc2)CC(C)(C)n2c(O)c(C3=NC(=S)NC3=O)c3cccc1c32 (centres undefined)	NTR1 agonist 42 | NTR1 ag conf inactive
COc1cc2c3nnc(-c4ccc(F)cc4)c-3cn(Cc3ccc(C)cc3)c2cc1OC	NTR1 agonist 112 | NTR1 ag conf 96
CCCC(=O)OCCNc1cc(Sc2nc3ccccc3[nH]2)c2nonc2c1[N+](=O)[O-]	CCR6 antag 117.9, CXCR6 block 94.4, APJ antag 87.5 | APJ antag conf 126.2 | CXCR6 confirm 103.2
COc1ccc(C(C[N+](=O)[O-])c2c(C)[nH]n(-c3ccccc3)c2=O)cc1 (centres undefined)	NTR1 agonist 42.3 | NTR1 ag conf inactive
CCN(Cc1ccccc1)C(=O)CSc1nc(C)cc(=O)[nH]1	none
CC(=O)Nc1ccc(S(=O)(=O)NCC2(N3CCOCC3)CCCCC2)cc1	none
Fc1ccc(NC(=S)Nc2nccs2)cc1	CXCR6 block 52.8, APJ antag 45.7 | APJ antag conf 61.8 | CXCR6 confirm 77.8
O=C(CCC1CCCC1)NNC(=O)c1ccc(F)cc1	none
CCS(=O)(=O)c1ncc(Cl)c(C(=O)Nc2ccc(S(=O)(=O)N3CCCC(C)C3)cc2)n1 (centres undefined)	CCR6 antag 94.0, CXCR6 block 87.2, APJ antag 77.7 | APJ antag conf 104.2 | CXCR6 confirm 77.9
CCOC(=O)Cn1c(=NC(=O)C2COc3ccccc3O2)sc2cc(S(N)(=O)=O)ccc21 (centres undefined)	none
COc1ccc(CNc2nc3ccccc3n2CCN2CCCCC2)cc1	none
CCCOc1cccc(-c2cc(C(=O)N/N=C/c3ccccn3)c3ccccc3n2)c1	CCR6 antag 70.4, CXCR6 block 57.1, APJ antag 47.6 | APJ antag conf 54.2 | CXCR6 confirm 45.5
COc1ccccc1NC(=O)C1CC(O)CN1C(=O)Oc1ccccc1 (centres undefined)	none
CC(C)(C)NC(=O)NC(=O)COC(=O)Cc1c(Cl)cccc1Cl	none
CCc1ccccc1NC(=O)CNC(=O)CCC(=O)c1cc(C)sc1C	none (no result: APJ agonist, CCR6 antag, NTR1 agonist, APJ antag)
COc1cc(OC)c2cc(C(=O)N/N=C/c3cccc(OC)c3O)[nH]c2c1	NTR1 agonist 60 | NTR1 ag conf 73
CCc1cc2c(=O)[nH]c(-c3ccccn3)nc2s1	CCR6 antag 86.8, CXCR6 block 48.9, APJ antag 78.2 | APJ antag conf 70.4 | CXCR6 confirm 69.3
NS(=O)(=O)c1ccc(NC(=O)c2cc(Cl)sc2Cl)cc1	none
COc1ccc(Br)c(C(=O)Nc2nc3ccccc3[nH]2)c1	none
CCCCNc1ccc2c(c1)C1CC2CCN1C(=O)OCc1ccccc1 (centres undefined)	none (no result: APJ agonist, NTR1 agonist, APJ antag)
CN(CCO)c1cc(Sc2nc3ccccc3s2)c2nonc2c1[N+](=O)[O-]	CCR6 antag 112.6, CXCR6 block 98.8, APJ antag 97.0 | APJ antag conf 107.1 | CXCR6 confirm 109.0
Oc1cccc2ccc(/C=C/c3c(F)cccc3Cl)nc12	CCR6 antag 55.6, CXCR6 block 47.0, APJ antag 43.8 | APJ antag conf inactive | CXCR6 confirm 58.2

From PubChem
